“And” between values parts separate entries of the source, which are not always exact repeats. Equal entries are not always repeated. The source made the active and inactive calls.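 How the source made its calls: active means peak inhibition above 30% of the KCNK3 potassium channel at some dose, plus a fitted dose response curve; inactive means no inhibition at any dose, or no fitted curve.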

The term IC50 denotes the concentration at which inhibition is half-maximal.

Chain of Potassium channel subfamily K member 3 (Rattus norvegicus) (O54912 whole entry, looked up): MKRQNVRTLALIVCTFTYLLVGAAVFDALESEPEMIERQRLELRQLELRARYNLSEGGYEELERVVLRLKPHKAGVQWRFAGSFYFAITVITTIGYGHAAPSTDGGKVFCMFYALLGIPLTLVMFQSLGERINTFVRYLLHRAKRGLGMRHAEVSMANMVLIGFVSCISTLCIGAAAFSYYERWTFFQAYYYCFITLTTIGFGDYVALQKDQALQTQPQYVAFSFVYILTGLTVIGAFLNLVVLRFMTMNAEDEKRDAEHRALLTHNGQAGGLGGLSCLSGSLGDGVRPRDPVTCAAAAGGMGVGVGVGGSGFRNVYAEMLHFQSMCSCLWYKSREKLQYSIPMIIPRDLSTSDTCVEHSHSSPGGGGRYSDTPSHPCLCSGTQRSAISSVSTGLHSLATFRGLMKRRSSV

One assay concerns the target Potassium channel subfamily K member 3 (Rattus norvegicus) (UniProt O54912). As to the kind of experiment: KCNK3 potassium channel inhibitors, SAR follow-up, selectivity assay for KCNK9 inhibitor project, cell-based, FluxOR thallium flux, CRC set 3 (AID 623894). Conditions: KCNK3-expressing cell line, FluxOR thallium flux fluorescence. The gist of the method: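 Assay system: tetracycline-induced KCNK3 CHO cells / Times: dye loading 90 min, compound exposure 20 min, room temperature, dark / Signal: kinetic thallium-flux fluorescence with FluxOR dye, 110 s post-stimulus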
With `COc1ccc(NC(=O)CSc2nnc(-c3ccco3)n2C(C)C2CC3CCC2C3)cc1OC` (configuration not stated), the IC50 is 30.3 µM.
Take `CC(C1CC2CCC1C2)n1c(SCC(=O)N2CCN(C)CC2)nnc1-c1ccco1` (configuration not stated): the IC50 was 24.8 µM.
For `CC(C1CC2CCC1C2)n1c(SCCc2ccccn2)nnc1-c1ccco1` (configuration not stated), the IC50 was 1.86 µM.
Regarding `COc1cccc(-c2nnc(SSc3nnc(-c4cccc(OC)c4)n3C(C)C3CC4CCC3C4)n2C(C)C2CC3CCC2C3)c1` (configuration not stated), the IC50 is 1.74 µM.
Consider `COc1ccc(CC(=O)NCc2ccccc2-c2ccccc2C(=O)NCc2ccc(F)cc2F)cc1`, for which the IC50 was 0.201 µM.
As for `C[C@@H]([C@@H]1CC2CC[C@H]1C2)n1c(-c2ccco2)n[nH]c1=S`, the IC50 was 0.818 µM and 6.59 µM.
`COc1ccc(C(=O)CCSc2nnc(-c3ccco3)n2C(C)C2CC3CCC2C3)cc1OC` (configuration not stated): the IC50 is 0.322 µM.
For `COc1ccc(CSc2nnc(-c3ccco3)n2C(C)C2CC3CCC2C3)cc1OC` (configuration not stated), the IC50 was 2.19 µM.
Take `C[C@H](C1CCCCC1)n1c(-c2ccccc2F)n[nH]c1=S`: the IC50 is 5.88 µM.
For `COc1cccc(-c2n[nH]c(=S)n2[C@H](C)[C@@H]2CC3CC[C@H]2C3)c1`, the IC50 is 1.1 µM.
On to `CC(C1CC2CCC1C2)n1c(SCCc2cccc(O)c2)nnc1-c1ccco1` (configuration not stated), for which the IC50 was 1.66 µM.
As for `C[C@H]([C@@H]1CC2CC[C@H]1C2)n1c(-c2ccccc2F)n[nH]c1=S`, the IC50 is 0.121 µM.
Regarding `COc1cccc(CCSc2nnc(-c3ccco3)n2C(C)C2CC3CCC2C3)c1` (configuration not stated), the 50% inhibitory concentration (IC50) is 0.893 µM.
In the case of `CC(C1CC2CCC1C2)n1c(-c2ccco2)nn(CCc2ccncc2)c1=S` (configuration not stated), the concentration for half-maximal inhibition (IC50) was 4.71 µM.
As for `C[C@H](C1CCCCC1)n1c(-c2ccsc2)n[nH]c1=S`, the IC50 is 6.03 µM.
Consider `CC(C1C[C@H]2CCC1C2)n1c(-c2ccsc2)n[nH]c1=S` (some centres not stated), for which the IC50 is 10.7 µM.
For the compound `COc1cccc(-c2n[nH]c(=S)n2[C@H](C)C2CCCCC2)c1`, the IC50 is 12.4 µM.
Same read-out and setting: in the case of `CC([C@@H]1CC2CC[C@H]1C2)n1c(-c2ccsc2)n[nH]c1=S` (some centres not stated) it was 1.17 µM; in that of `C[C@H]([C@@H]1CC2CC[C@H]1C2)n1c(-c2ccco2)n[nH]c1=S`, 0.159 µM.

Still in this assay, the particulars now being: KCNK3-expressing cell line, FluxOR thallium flux fluorescence; at 30 µM (top of the series).
In the case of `CC(C1CCN(C)CC1)n1c(-c2ccco2)n[nH]c1=S` (configuration not stated), the “flux ratio, lower = inhibition” value is “inactive”.
On to `CC(C1CC2CCC1C2)n1c(SCCN2CCOCC2)nnc1-c1ccco1` (configuration not stated), for which the “flux ratio, lower = inhibition” value was “inactive”.
The same measure, in the same setting: in the case of `CC(C1CC2CCC1C2)n1c(N)nnc1-c1ccco1` (configuration not stated) it was “inactive”.

Values taken from PubChem BioAssay AID623894 (Johns Hopkins Ion Channel Center, 2012).
